High-throughput results (PubChem)
This is a sample that favours compounds with a hit; in the whole collection about 2.3% have one here.
MT1-MMP txn act: MT1-MMP promoter transcription activation; activation factor at 10 µM; AID 750; HT1080 MT1-MMP promoter luciferase reporter, luminescence, overnight; stronger effect = higher value; 86,000 compounds, 0.16% hits;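 active means activation factor of at least 2 for MT1-MMP transcription at 10 µM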
RORA act: RORA (human) activation; P35398; CHO-K1 Gal4-RORA LBD luciferase reporter, luminescence; percent increase over mock-subtracted basal signal; activation, % at 10 µM; 65,000 compounds, 1.5% hits;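 active means activation above the mean of all tested compounds plus 3 SD, cut at about 49% in these data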;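 further: 0% = DMSO-treated RORA cells and 100% = added signal equal to DMSO minus mock-transfected cells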
SF-1 act: SF-1 (human) activation. 65,000 compounds, 1.9% hits. activation, % at 10 µM. CHO-K1 Gal4-SF-1 LBD luciferase reporter; % increase over DMSO SF-1-specific signal. Q13285;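 active means activation above the mean activation of all tested compounds plus 3 SD, cut at about 50% in these data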
Target sequence (Q13285 whole entry, looked up, the tested form may be a part): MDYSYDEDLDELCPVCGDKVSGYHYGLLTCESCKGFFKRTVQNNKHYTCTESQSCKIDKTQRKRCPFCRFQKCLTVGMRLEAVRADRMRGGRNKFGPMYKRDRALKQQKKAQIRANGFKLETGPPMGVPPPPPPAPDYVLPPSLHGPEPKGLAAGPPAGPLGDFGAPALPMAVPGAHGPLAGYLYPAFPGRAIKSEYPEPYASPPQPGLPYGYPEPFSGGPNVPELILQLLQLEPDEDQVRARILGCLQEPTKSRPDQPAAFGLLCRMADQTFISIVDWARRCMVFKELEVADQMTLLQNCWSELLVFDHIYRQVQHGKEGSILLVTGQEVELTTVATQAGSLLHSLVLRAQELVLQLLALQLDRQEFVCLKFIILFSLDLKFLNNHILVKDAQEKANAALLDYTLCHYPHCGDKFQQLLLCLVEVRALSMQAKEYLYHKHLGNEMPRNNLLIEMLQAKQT
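Material: Gal4–SF-1 LBD one-hybrid luciferase reporter in CHO-K1 cells | Amount: 4,000 cells per well | Compound dosing: 10 µM single point, 1% DMSO | Schedule: 20 h compound treatment, 37 °C | Measured by: SteadyLite luciferase luminescence | Evaluation: Percent activation versus DMSO | Control set: DMSO-treated SF-1-transfected cells as negative, DMSO-treated mock-transfected cells lacking SF-1 as background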
JNK3 blocker: inhibitors of human JNK3 kinase; P53779; purified JNK3 kinase activity, HTS; inhibition, % at 8 µM; 60,000 compounds, 0.61% hits; in the data active means inhibition above about 17%;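 further: 0% = DMSO and 100% = reference inhibitor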
* hit, by the source's call; x = no result shown.

SMILES | MT1-MMP txn act | RORA act | SF-1 act | JNK3 blocker
COc1ccc(C(=O)c2oc3ccccc3c2N)cc1 | 2.3* | 35.7 | 42.1 | 4.5
COCc1nnc(NC(=O)CSCc2ccccc2)s1 | 1 | x | x | x
CCCNC(=O)c1noc2c1CCc1ccccc1-2 | 1.2 | 25.4 | 34.2 | 2.1
CC(C)Nc1nc2n(c(=O)n1)CCN2C(C)C | 1.2 | 27.5 | -6.5 | 4.3
COc1ccc(OCc2cccc(C(=O)Nc3cc(C)on3)c2)cc1 | 0.5 | x | x | x
CC1(C)CC(=O)C(C=Nc2ccc3[nH]ncc3c2)=C(O)C1 | 1.3 | 17.9 | 79.1* | 1.0
COc1ccc(CC(=O)Nc2nc(C)cs2)cc1OC | 1 | -3.9 | -2.7 | 31.8*
Cc1cc(-c2cc(N)n(-c3ccccc3)n2)c(C)n1C1CCCC1 | 2* | 9.5 | 42.7 | 1.9
COc1cc(NC(=O)CC(C)C)ccc1NC(=O)c1ccco1 | 1.3 | 79.8* | 44.1 | -5.9
CCC/C=C(\CCC)C(NS(=O)(=O)c1ccc(Cl)cc1)c1ccccc1 (stereo not drawn) | 1.2 | x | x | x
Nn1cnnc1SCC(=O)Nc1ccc(C2CCCCC2)cc1 | 1.7 | 39.8 | 53.6* | 5.2
Cc1ccccc1-c1noc(-c2ccccc2F)n1 | 1.4 | x | x | x
O=C(NC1CCCCC1)C1CC=CCC1C(=O)OCC(Cl)=C(Cl)Cl (stereo not drawn) | 1.2 | x | x | x
COC(=O)C1=C(C)N(CCCC(=O)O)C(=O)NC1c1ccc(C#N)cc1 (stereo not drawn) | 1.1 | x | x | x
Cc1n[nH]c(C)c1S(=O)(=O)Nc1ccc2c(c1)OCCO2 | 1.2 | -13.9 | 1.0 | 0.0
Cc1ccc(-n2ncc3c(N4CCCC(C)C4)ncnc32)c(C)c1 (stereo not drawn) | 1.1 | 42.6 | 58.7* | 5.4
c1ccc(-c2nc3ccccc3s2)nc1 | 0.8 | 34.2 | 59.9* | 0.0
COc1cccc(NC(=O)c2nnn(Cc3ccc(Br)cc3F)c2N)c1 | 1.2 | 58.3* | 1.8 | 0.3
CCOc1ccc2nc(NC(=O)c3cnccn3)sc2c1 | 0.7 | 85.8* | 19.3 | 0.6
O=C(Nc1ccccc1)c1ccncc1 | 1.1 | x | x | x
O=C(c1cccc(F)c1)N1CCCC(C(=O)N2CCCC2)C1 (stereo not drawn) | 1.2 | 0.3 | -1.1 | 35.0*
CCOc1ccc2nc(-c3ccccc3)[nH]c2c1 | 0.6 | 66.8* | 27.4 | -1.9
Cc1cccc(OCc2nnc(SCc3cc(=O)n4cc(Br)ccc4n3)o2)c1 | 1.2 | 4.2 | -6.5 | -2.8
CCCSc1nnc(NC(=O)Nc2ccccc2)s1 | 1.1 | 36.7 | 52.6* | 1.0
COc1ccc(CC(=O)NCc2cccs2)cc1OC | 1.1 | x | x | x
SMILES | MT1-MMP txn act | RORA act | SF-1 act | JNK3 blocker
Cc1ccccc1NC(=O)CN(C)S(=O)(=O)c1cccc2cccnc12 | 1.1 | -16.4 | -5.8 | 3.7
CCOc1ccc(N(CC(=O)Nc2ccc(OC)cc2)S(C)(=O)=O)cc1 | 1.7 | 60.6* | 36.0 | -8.1
Cc1c(NC(=O)C2(C)CCCCC2)c(=O)n(-c2ccccc2)n1C | 1.1 | 10.1 | -10.7 | 6.4
CCCc1cc2c(=O)c(-c3ccccn3)coc2cc1OC | 1.6 | 53.8* | 76.5* | 3.1
Cc1cccc(-n2ncc3c(N(C)Cc4ccccc4)ncnc32)c1 | 1.3 | 55.5* | 64.4* | 1.7
CC(=O)n1c2ccccc2c2c(C#N)c(N3CCCCC3)sc21 | 1.1 | -1.2 | 50.9* | 13.0
c1ccc(-c2ccccn2)nc1 | 1.2 | x | x | x
O=C(Nc1ccncc1)c1ccc2c(c1)C(=O)N(C1CCCCC1)C2=O | 1 | x | x | x
O=C(Nc1ccc2c(c1)ncn2-c1ccccc1)c1ccco1 | 0.5 | 51.8* | 28.1 | -5.3
O=C1c2ccccc2S(=O)(=O)N1CC1CC(c2ccccc2)=NO1 (stereo not drawn) | 1.8 | 49.2* | 30.4 | -2.2
COc1ccc(Nc2oc(-c3ccc(Cl)cc3)nc2C#N)cc1 | 2.2* | x | x | x
Cn1c(CCNC(=O)c2ccccc2)nc2cc(NC(=O)C3CCCCC3)ccc21 | 1.1 | x | x | x
COc1ccc(-c2nnc(SCC(=O)c3cccs3)o2)cc1 | 1.7 | 49.8* | 41.9 | x
N#Cc1cc2c(nc1SCC(=O)Nc1sc3c(c1C#N)CCC3)CCC2 | 1.3 | x | x | x
CC1(C)NC(=O)N(CCCCOc2ccc(Br)cc2Cl)C1=O | 1 | x | x | x
O=C(Nc1nsc(-c2ccccc2)n1)c1cccs1 | 0.7 | 47.3 | 77.0* | -4.7
Cc1c(NC(=O)C23CC4CC(CC(C)(C4)C2)C3)c(=O)n(-c2ccccc2)n1C | 2* | -3.4 | -2.1 | -3.4
C#CCOc1ccc(Br)cc1/C=N/O | 1.3 | x | x | x
COc1ccc(-c2cc(C(F)(F)F)n3nc(C(=O)NCc4ccco4)cc3n2)cc1OC | 1 | x | x | x
Cc1ccc(-n2c(SCC(N)=O)nnc2-c2ccc(S(=O)(=O)N3CCCCC3)cc2)c(C)c1 | 1.3 | x | x | x
CC(OC(=O)c1snc(C(=O)NC2CCCCC2)c1N)C(=O)NC1CCCCC1 (stereo not drawn) | 1.1 | x | x | x
O=C(c1ccco1)n1nc(-c2ccc(Cl)cc2)nc1NCc1ccco1 | 1.4 | -10.8 | -1.6 | 2.6
O=C(CSc1nnc2ccccn12)c1ccc2c(c1)OCCO2 | 1.4 | 50.6* | 63.5* | 2.1
COc1cc(C2NC(=O)NC(C)=C2C(=O)OC2CCCC(C)C2)ccc1O (stereo not drawn) | 0.7 | 15.9 | 6.4 | 36.5*
O=C(c1cnn(-c2nc3ccccc3s2)c1)c1ccccc1O | 1.2 | 51.9* | 35.7 | 0.2
SMILES | MT1-MMP txn act | RORA act | SF-1 act | JNK3 blocker
CCOC(=O)c1c(C)[nH]c(C(=O)COC(=O)C2CC2C)c1C (stereo not drawn) | 1.1 | 38.2 | 53.5* | 0.5
CCN(CC)CCN1C(=O)C(=O)/C(=C(/O)c2cccc(OC)c2)C1c1ccccn1 (stereo not drawn) | 1.1 | 29.2 | 21.5 | -4.3
CCNc1nc(-c2ccc(Cl)cc2)cs1 | 1.1 | 50.1* | 15.9 | x
Cc1[nH]nc(N=CC2=C(O)CC(C)(C)CC2=O)c1-c1ccc(Cl)cc1 | 1.4 | 83.2* | 31.1 | 2.1
O=C(c1ccccc1)c1ccc(N2CCOCC2)c(F)c1 | 1.3 | 74.2* | 46.4 | -3.1
S=c1[nH]nc(-c2cccnc2)o1 | 1 | 7.8 | -2.5 | 7.6
Nc1c(C(=O)c2ccc(F)cc2)oc2ccccc12 | 1.4 | 7.6 | 17.7 | 9.2
COc1ccc(-c2cc(C(=O)N3CCCCC3)no2)cc1OC | 1.7 | 6.4 | 76.8* | -5.2
COC(=O)N1CC=CC1(C)C(=O)NCC1CC1 (stereo not drawn) | 1.1 | x | x | x
Cc1nn2c(c1-c1ccc(Cl)cc1)N=C(c1ccco1)CC2c1ccccc1 (stereo not drawn) | 1 | x | x | x
COc1ccc(C(=O)Nc2nnc(C(F)(F)F)s2)cc1 | 1.4 | 46.5 | 57.3* | 6.0
COc1ccc(-c2coc3cc(OC)cc(O)c3c2=O)cc1 | 1.7 | x | x | x
COc1ccc(C2=CC(=O)OC3(CCCC3)O2)cc1 | 1.2 | x | x | x
COC(=O)C1=C(CCc2ccccc2)NC(=O)NC1c1ccc([N+](=O)[O-])cc1 (stereo not drawn) | 1 | x | x | x
c1ccc(-n2cnnc2SCc2nc3ccccc3s2)cc1 | 1.6 | 33.7 | 58.0* | 5.4
